Only some compounds are listed: those with a hit (about 4.2% of all), similar ones and a draw of the others.
Fh CTSL1 inh – Fasciola hepatica cathepsin L1 inhibitors, primary screen, counter-screen for PFM18AAP inhibitor project, biochemical, QFRET, fluorogenic peptide substrate; recombinant F. hepatica cathepsin L1, Z-Leu-Arg-MCA fluorescence; inhibition, % at 5.96 µM; actives 0.49% (n = 300,000);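 active = inhibition above the mean of all tested compounds plus 3 SD, set per screening campaign, cut at about 17% in these data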;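 also: 0% = plate median of test compound wells and 100% = 1 µM Z-Phe-Ala-diazomethylketone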
HDAC3 inhib – HDAC3 deacetylase inhibitors, primary screen, biochemical, fluorescence, cell-free homogeneous. Histone deacetylase 3 (Homo sapiens), O15379. recombinant HDAC3, fluorogenic peptide/trypsin coupled. inhibition, % at 8.3 µM. actives 0.15% (n = 320,000); in the data active = inhibition above about 26%, passing the limit was not always enough
SENP1 FRET inh – human SENP1 catalytic domain inhibitors, primary screen, biochemical, FRET, uHTS; Sentrin-specific protease 1 (Homo sapiens), Q9P0U3; recombinant SENP1 catalytic domain, CyPet-SUMO1-YPet FRET cleavage; inhibition, % at 10 µM; actives 0.21% (n = 360,000);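 active = inhibition at least 30% at 10 µM, raw YFP signal under a set limit, fluorescence ratio 0.5 to 1.5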;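 also: 0% = enzyme with DMSO and 100% = no enzyme wells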
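Test system: recombinant human SENP1 catalytic domain, His6-tagged / Medium: pH 8 Tris buffer with EDTA, NaCl, BME, BSA, NP40, catalase / Also added: SUMO1 FRET substrate flanked by Cypet and Ypet, 25 nM / Times: 50 min reaction at room temperature / Signal: FRET, CFP and YFP emission / Control set: no-enzyme low control and enzyme-plus-DMSO high control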
AHR act – AHR activators, primary screen, cell-based, luminescence, luciferase reporter, human | Aryl hydrocarbon receptor (Homo sapiens), P35869 | AHR-responsive luciferase reporter cells | activation, % at 5 µM | actives 2.5% (n = 320,000) | AID 2796, 2010; in the data active = activation above about 47%;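 also: 0% = vehicle wells and 100% = reference agonist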
Target sequence (P35869 whole entry, looked up): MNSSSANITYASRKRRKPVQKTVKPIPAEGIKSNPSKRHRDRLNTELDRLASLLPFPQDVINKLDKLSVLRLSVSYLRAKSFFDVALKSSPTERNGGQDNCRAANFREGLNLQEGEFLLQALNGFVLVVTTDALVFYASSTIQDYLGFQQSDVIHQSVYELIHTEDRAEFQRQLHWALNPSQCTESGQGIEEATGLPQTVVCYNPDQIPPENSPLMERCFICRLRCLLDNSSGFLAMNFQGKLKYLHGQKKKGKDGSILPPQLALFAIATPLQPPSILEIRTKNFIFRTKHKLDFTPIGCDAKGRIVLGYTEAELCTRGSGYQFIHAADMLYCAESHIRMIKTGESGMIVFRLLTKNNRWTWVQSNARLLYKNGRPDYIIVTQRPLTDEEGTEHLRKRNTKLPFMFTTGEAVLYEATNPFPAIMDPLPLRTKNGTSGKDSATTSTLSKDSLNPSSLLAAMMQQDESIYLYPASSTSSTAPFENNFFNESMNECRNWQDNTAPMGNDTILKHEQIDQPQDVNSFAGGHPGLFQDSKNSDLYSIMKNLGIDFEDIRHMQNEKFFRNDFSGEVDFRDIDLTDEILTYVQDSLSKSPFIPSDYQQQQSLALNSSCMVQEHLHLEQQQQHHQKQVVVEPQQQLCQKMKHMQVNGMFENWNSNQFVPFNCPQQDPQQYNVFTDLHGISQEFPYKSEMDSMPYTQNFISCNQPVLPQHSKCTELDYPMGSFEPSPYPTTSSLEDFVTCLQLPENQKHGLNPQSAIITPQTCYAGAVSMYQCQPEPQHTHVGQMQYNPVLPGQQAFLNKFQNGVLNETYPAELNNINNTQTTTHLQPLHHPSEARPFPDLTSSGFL
FXN GAA850 act – FXN promoter activators, primary screen, cell-based, luciferase luminescence, HEK293 lucGAA850; HEK293 lucGAA850 FXN promoter luciferase reporter, 24 h; percent of 10 µM SAHA response; activation, % at 6 µM; actives 0.56% (n = 360,000);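 active = activation above the average of all compounds screened plus 3 SD, cutoff fixed separately per campaign, cut at about 7.5% in these data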;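 also: 0% = DMSO wells and 100% = 10 µM SAHA wells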
PfM18AAP inh – PfM18AAP inhibitors, malaria aminopeptidase, primary screen, biochemical, QFRET, recombinant enzyme | M18 aspartyl aminopeptidase (Plasmodium falciparum 3D7) | H-Glu-NHMec fluorogenic cleavage | inhibition, % at 7.35 µM | actives 1.2% (n = 290,000) | AID 1822, 2009;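 active = inhibition above the campaign mean inhibition over all tested compounds plus 3 SD, cut at about 28% in these data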;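 also: 0% = plate median of test compound wells and 100% = 2 mM ZnCl2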
* hit, by the source's call; ? = inconclusive; nt = not tested or not shown.

SMILES	Fh CTSL1 inh	HDAC3 inhib	SENP1 FRET inh	AHR act	FXN GAA850 act	PfM18AAP inh
Cn1c(O)c(N=Nc2nc(-c3ccccc3)cs2)c2ccccc21	2	1	46*	54*	3	-1
O=C1Nc2ccc(Br)cc2C1Cc1ccccc1F (stereo unspecified)	2	7	-7	57*	1	6
COc1ccc(C)c2sc(NC(=O)C3CC3)nc12	2	-1	1	74*	0	6
COc1ccccc1N1CCN(C(=O)c2cc(C(C)(C)C)oc2C)CC1	0	-2	0	3	2	29*
O=C(Nc1ccc(S(=O)(=O)N2CCCC2)cc1)c1cc(F)c(F)cc1Cl	1	3	2	-2	-1	-1
COc1cc(/C=C2\SC(=Nc3ccc(O)cc3)NC2=O)cc(OC)c1O	15	4	64	15	4	19
Cc1cccc(NC(=O)c2ccccc2Br)n1	5	-2	5	62*	2	nt
NC1=NC(=Nc2ccc(Cl)cc2)c2ccccc21	1	6	-2	56*	0	-3
Cc1ccc(-c2nc(SCC(=O)NCC3CCCO3)c(-c3ccc(C)cc3)[nH]2)cc1 (stereo unspecified)	4	-1	2	54*	0	0
COCOc1cccc(CN2CCC2(C)C(=O)Nc2ccc3c(c2)OCO3)c1 (stereo unspecified)	nt	nt	-2	nt	2	nt
COc1cc(N=c2ssnc2Cl)c(OC)cc1Cl	-3	1	2	15	0	29*
CCOCC(=O)Nc1c(C(=O)OCC)oc2ccccc12	2	nt	0	68*	5	-16
O=[N+]([O-])c1cccc(-c2nc(-c3ccccn3)no2)c1	0	6	-4	68*	5	-2
Cc1ccccc1NC(=O)C1CCCN1S(=O)(=O)c1ccccc1C(F)(F)F (stereo unspecified)	nt	6	1	0	-1	nt
COc1cccc(Nc2ccc(N3CCCCC3)cc2)c1OC	nt	-7	90*	0	-2	nt
CCOc1ccc2nc(NCCNC(=O)C3CC3)c(C)cc2c1	1	-19	-1	38	2	nt
CCn1c(COc2ccccc2C)nnc1SCC(=O)CC(=O)Nc1ccccc1	25*	4	-1	-3	-2	4
CCN(CC)c1ccc(/C=N/NC(=O)c2c[nH]c3ccccc23)cc1	2	-4	-24	50*	5	-56
COc1cc(C(=O)O)nc2ccccc12	-2	8	2	-2	0	22
c1ccc2c(c1)CCc1c(-c3ccncc3)n[nH]c1-2	nt	3	2	44	2	nt
O=C(Nc1ccc(Cl)cc1Cl)NC1CCCC1	-1	3	1	53*	-1	1
Nc1c(C(=O)Nc2ccccc2)sc2nc3c(c(-c4ccco4)c12)CCC3	1	3	-22	15	3	8
Cc1cc(C)c(-c2cc(NC(=O)CSc3nncn3C)n(-c3ccccc3)n2)cc1C	1	9	0	64*	2	-6
CCOC(=O)c1sc(NC(=O)c2ccncc2)c(C#N)c1C	19*	nt	-1	2	0	-1
Cc1cccc(NC(=O)CSc2nc3ccccc3c(=O)n2CC2CCCO2)c1 (stereo unspecified)	nt	-7	2	2	0	nt
SMILES	Fh CTSL1 inh	HDAC3 inhib	SENP1 FRET inh	AHR act	FXN GAA850 act	PfM18AAP inh
S=C(Nc1ccc2nsnc2c1)N1CCCCCC1	108*	11	-28	1	5	10
O=C(Nc1ccc(F)c(Cl)c1)Nc1csc2ccccc12	0	0	1	73*	-1	-1
CC1(CCc2ccccc2)NC(=S)N(c2ccc(Cl)cc2)N1 (stereo unspecified)	-1	-4	-1	55*	3	3
COCCn1c(=NC(=O)c2sc3ccccc3c2Cl)sc2cc(S(N)(=O)=O)ccc21	22*	-1	-1	6	1	0
Cc1cccc(OCC(=O)Nc2nc(-c3ccncc3)cs2)c1	nt	-1	1	-4	-1	nt
O=C(COc1ccc(Nc2ccccc2)cc1)OCC(=O)N1CCCCC1	-3	nt	-3	-1	1	29*
C[C@@H]1CN([C@H](C)CO)C(=O)c2cc(Br)cnc2O[C@@H]1CN(C)Cc1ccc(F)cc1	nt	nt	0	nt	-3	nt
O=C(CSc1nc2c([nH]c3ccccc32)c(=O)n1-c1ccccc1)NCC1CCCO1 (stereo unspecified)	-1	-1	0	26	1	-3
COc1ccc(N=Nc2c(C)[nH]c3ccccc23)cc1	1	?	14	42	5	nt
O=C(CCN1CCN(c2ccccc2)CC1)N/N=C/c1ccccc1OC(F)F	3	4	-1	9	1	1
Cc1c(N2C(=O)/C(=C/c3ccccc3)SC2=S)c(=O)n(-c2ccccc2)n1C	2	6	0	-1	1	15
Clc1ccc(-c2csc(NNC3=NCCCCC3)n2)cc1	0	-2	1	13	0	7
O=c1c(=Nc2ccccc2O)c(=O)c2ccccc12	33*	9	-1	2	6	22
O=c1[nH]c(CSc2nc3ccccc3s2)nc2ccccc12	-4	2	-17	66*	1	-8
Cc1ccc(S(=O)(=O)N2CCCN(C(=O)c3cc4ccccc4[nH]3)CC2)cc1	5	-2	-3	62*	2	-5
CCOc1ncccc1C(=O)Nc1ccccc1F	1	nt	1	-1	2	-1
C#CCn1c2ccccc2c(=O)n1CCOc1ccccc1OC	nt	nt	1	nt	nt	nt
CC(C)c1ccc(NC(=O)Cc2ccc(NC3=NC4CS(=O)(=O)CC4S3)cc2)cc1 (stereo unspecified)	2	-2	-4	11	3	-7
C=CCN(C(=O)CSC1=NC(=O)CN1C(C)=O)c1nc(C)c(-c2ccccc2)s1	19*	68*	-1	-7	7	5
COc1cc(NC(=O)Cc2cccs2)c(C(=O)O)cc1OC	0	6	-1	0	1	6
COc1cc2c(cc1OC)C1=C(C#N)CCC(=NC(=O)c3ccco3)N1CC2	4	4	-5	2	7	4

Screening data: PubChem BioAssay, several laboratories
